These results are taken from ChEMBL document CHEMBL2176929, “Hepatoprotective iridoid glycosides from the roots of Rehmannia glutinosa” (J Nat Prod, 2012).

What is called inhibition is the change of the read-out against control, counted positive when it falls. Usually IC50 stands for the concentration at which inhibition is half-maximal. A high value points to weaker potency.

Experiment [1] can be described thus: Hepatoprotective activity in human HL7702 cells assessed as inhibition of D-galactosamine-induced cell damage at 10 uM preincubated for 1 hr prior to D-galactosamine challenge measured after 24 hrs by MTT assay relative to untreated control. Type of experiment: functional. The conditions noted are these: L02. An outline of the steps: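 HL-7702 cells, 2 × 10^4 per well in RPMI 1640 with 10% FCS and penicillin/streptomycin, precultured 24 h at 37 °C in 5% CO2. Pretreated 1 h with samples (10 μM) or bicyclol (10 μM, positive control) in fresh medium, then given 25 mM D-galactosamine for 24 h. Medium removed, 0.5 mg/mL MTT for 4 h, formazan dissolved in DMSO, OD read at 492 nm. Inhibition (%) calculated by formula. Mean ± SD, n = 3 (normal/control n = 6).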

For a further experiment, the system named is L02. Description: Hepatoprotective activity in D-galactosamine-treated human HL7702 cells assessed as survival rate at 10 uM preincubated for 1 hr prior to D-galactosamine challenge measured after 24 hrs by MTT assay relative to normal cell. Format: functional. Particulars: read-out: Survival. The procedure, abridged:
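HL-7702 cells, 2 × 10^4 per well in RPMI 1640 with 10% fetal calf serum, penicillin and streptomycin, precultured 24 h at 37 °C, 5% CO2. Test samples added in fresh medium for 1 h, then 25 mM D-galactosamine for 24 h. MTT 0.5 mg/mL, 4 h; formazan dissolved in DMSO, OD at 492 nm. Bicyclol 10 μM positive control; means ± SD, n = 3.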
For orientation: Tetrazolium assays rely on reduction of a dye to a coloured formazan, in cell work by metabolically active cells.

A further experiment has as its system A2780. Description: Cytotoxicity against human A2780 cells after 4 days by MTT assay. Format: functional, cell-based. Particulars: A2780, 96 h.
For a further experiment, the system named is A549. Description: Cytotoxicity against human A549 cells after 4 days by MTT assay. Format: functional, cell-based. Particulars: A549, 96 h.
A further experiment concerns BGC-823. Kind of experiment: Cytotoxicity against human BGC823 cells after 4 days by MTT assay. Format: functional, cell-based. The conditions noted are these: BGC-823, 96 h.
A further experiment deals with Bel-7402. Kind of experiment: Cytotoxicity against human Bel7402 cells after 4 days by MTT assay. Type of experiment: functional, cell-based. Particulars: Bel-7402, 96 h.
For another experiment, the system named is HCT-8. Kind of experiment: Cytotoxicity against human HCT8 cells after 4 days by MTT assay. Format: functional, cell-based. Particulars: HCT-8, 96 h.

On to `COC(=O)c1cc(OC)c2c(c1-c1c(CO)cc(OC)c3c1OCO3)OCO2` [BICYCLOL], for which, in experiment [1], the inhibition at 10 µM came out at 16.7%. The viability at 10 µM in the experiment on L02 was 63.6%.
On to `C[C@]1(O)C[C@@H](OC(=O)/C=C/c2ccccc2)[C@@H]2C=CO[C@@H](O[C@@H]3O[C@H](CO)[C@@H](O)[C@H](O)[C@H]3O)[C@@H]21` [REHMAGLUTOSIDE A], for which the IC50 in the experiment with A2780, in the experiment on A549, in the experiment with BGC-823, in the experiment with Bel-7402 and in the experiment with HCT-8 was above 10 µM throughout.
Consider `COc1cc(C(=O)O[C@@H]2C[C@](C)(O)[C@H]3[C@H](O[C@@H]4O[C@H](CO)[C@@H](O)[C@H](O)[C@H]4O)OC=C[C@H]32)ccc1O[C@@H]1O[C@H](CO)[C@@H](O)[C@H](O)[C@H]1O` [REHMAGLUTOSIDE B], for which the IC50 in the experiment on A2780, in the experiment with A549, in the experiment with BGC-823, with Bel-7402 and with HCT-8 was above 10 µM in each case.
In the case of `COc1cc(C(=O)O[C@@H]2C[C@](C)(O)[C@H]3[C@H](O[C@@H]4O[C@H](CO)[C@@H](O)[C@H](O)[C@H]4O)OC=C[C@H]32)cc(OC)c1O[C@@H]1O[C@@H](C)[C@H](O)[C@@H](O)[C@H]1O` [REHMAGLUTOSIDE C], the IC50 with A2780, with A549, with BGC-823, with Bel-7402 and in the experiment on HCT-8 was above 10 µM each time. In addition, the inhibition at 10 µM in experiment [1] was 33.6%. The viability at 10 µM in the experiment with L02 came to 71%.
Consider `C[C@]1(O)C[C@@H](OC(=O)CCc2cc(O)ccn2)[C@@H]2C=CO[C@@H](O[C@@H]3O[C@H](CO)[C@@H](O)[C@H](O)[C@H]3O)[C@@H]21` [REHMAGLUTOSIDE D], for which the IC50 in the experiment on A2780, in the experiment on A549, with BGC-823, in the experiment with Bel-7402 and with HCT-8 was above 10 µM in each case.
For `COc1cc([C@@H]2Oc3c(O)cc(/C=C/C(=O)O[C@@H]4C[C@](C)(O)[C@H]5[C@H](O[C@@H]6O[C@H](CO)[C@@H](O)[C@H](O)[C@H]6O)OC=C[C@H]54)cc3[C@H]2CO)ccc1O` [REHMAGLUTOSIDE E], the IC50 in the experiment on A2780, in the experiment with A549, with BGC-823, in the experiment with Bel-7402 and in the experiment on HCT-8 was above 10 µM in each case.
For the molecule `CC(/C=C/[C@@]1(O)C(C)(C)CCC[C@@]1(C)O)=C\C(=O)O[C@@H]1C[C@](C)(O)[C@H]2[C@H](O[C@@H]3O[C@H](CO)[C@@H](O)[C@H](O)[C@H]3O)OC=C[C@H]21` [REHMAGLUTOSIDE F], the IC50 with A2780, in the experiment with A549, in the experiment on BGC-823, with Bel-7402 and in the experiment on HCT-8 was above 10 µM throughout.
`CC(/C=C/[C@@]1(O)C(C)(C)C[C@H](O)C[C@@]1(C)O)=C\C(=O)O[C@@H]1C[C@](C)(O)[C@H]2[C@H](O[C@@H]3O[C@H](CO)[C@@H](O)[C@H](O)[C@H]3O)OC=C[C@H]21` [REHMAGLUTOSIDE G]: the IC50 in the experiment on A2780, in the experiment with A549, in the experiment with BGC-823, in the experiment on Bel-7402 and in the experiment on HCT-8 was above 10 µM throughout. For the same molecule, in experiment [1], the inhibition at 10 µM came out at 38.7%. Further, the viability at 10 µM with L02 was determined as 73.2%.
For `CC(/C=C/[C@@]1(O)C(C)(C)CC[C@@H](O)[C@@]1(C)O)=C\C(=O)O[C@@H]1C[C@](C)(O)[C@H]2[C@H](O[C@@H]3O[C@H](CO)[C@@H](O)[C@H](O)[C@H]3O)OC=C[C@H]21` [REHMAGLUTOSIDE H], the IC50 with A2780, in the experiment on A549, with BGC-823, in the experiment on Bel-7402 and with HCT-8 was above 10 µM throughout.
With `CC(/C=C/[C@@]1(O)C(C)(C)CCC[C@@]1(C)O[C@@H]1O[C@H](CO)[C@@H](O)[C@H](O)[C@H]1O)=C\C(=O)O[C@@H]1C[C@](C)(O)[C@H]2[C@H](O[C@@H]3O[C@H](CO)[C@@H](O)[C@H](O)[C@H]3O)OC=C[C@H]21` [REHMAGLUTOSIDE I], the IC50 in the experiment on A2780, in the experiment on A549, with BGC-823, in the experiment with Bel-7402 and with HCT-8 was above 10 µM in each case. The inhibition at 10 µM in experiment [1] was 28.2%. Also, the viability at 10 µM with L02 came to 68.6%.
As to `C[C@]1(O)C[C@@H](O)[C@@H]2C=CO[C@@H](O[C@@H]3O[C@H](CO[C@H]4C[C@H]5[C@@H]([C@@H](O[C@@H]6O[C@H](CO)[C@@H](O)[C@H](O)[C@H]6O)O4)[C@](C)(O)C[C@@H]5O)[C@@H](O)[C@H](O)[C@H]3O)[C@@H]21` [REHMAGLUTOSIDE J], the IC50 with A2780, with A549, in the experiment with BGC-823, in the experiment with Bel-7402 and with HCT-8 was above 10 µM each time. Further, the inhibition at 10 µM in experiment [1] was 25.2%. Moreover, in the experiment on L02, the viability at 10 µM is 67.3%.
`C[C@]1(O)C[C@@H](O)[C@@H]2C=CO[C@@H](O[C@@H]3O[C@H](CO[C@@H]4C[C@H]5[C@@H]([C@@H](O[C@@H]6O[C@H](CO)[C@@H](O)[C@H](O)[C@H]6O)O4)[C@](C)(O)C[C@@H]5O)[C@@H](O)[C@H](O)[C@H]3O)[C@@H]21` [REHMAGLUTOSIDE K]: the IC50 with A2780, with A549, in the experiment with BGC-823, with Bel-7402 and with HCT-8 was above 10 µM in each case. Further, in experiment [1], the inhibition at 10 µM is 35.5%. In addition, in the experiment with L02, the viability at 10 µM was found to be 71.8%.
